Values after ≈ are worked out from the molar mass of the structure shown.
What was measured:
Staphylococcus aureus = experiment: Antibacterial activity against Staphylococcus aureus ATCC 29213 after 20 to 22 hrs by broth microdilution method; format: functional
How it was run: (§1)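 CLSI broth microdilution MIC. Twofold compound dilutions spanned 128-0.5 µg/mL, with azithromycin as comparator. Streptococci were grown on Columbia agar with 5% sheep blood, and their broth used 5% horse serum instead of lysed blood. H. influenzae was grown on Mueller-Hinton chocolate agar and staphylococci on Mueller-Hinton agar. Direct colony suspension gave 5x10⁴ CFU/well. Plates were read visually after 20-22 h at 37°C in ambient air.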

Jurkat = experiment: Cytotoxicity against human Jurkat T cells assessed as NADH level after overnight incubation by MTS assay; format: cell-based
How it was run: (§2)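 Cells were maintained in RPMI 1640 with 10% FBS at 37°C under 5% CO₂. Compounds were twofold serially diluted across 100-0.2 µM, and 5x10⁴ cells/well were added and incubated overnight at 37°C, 5% CO₂. MTS reagent was then added for 1 h under the same conditions, and absorbance was read at 490 nm.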

Streptococcus pyogenes = experiment: Antibacterial activity against Streptococcus pyogenes ATCC 700294 after 20 to 22 hrs by broth microdilution method; format: functional; conditions: M1 GAS; how it was run: as §1
HepG2 = experiment: Cytotoxicity against human HepG2 cells assessed as NADH level after overnight incubation by MTS assay; format: cell-based; how it was run: as §2
Haemophilus influenzae = experiment: Antibacterial activity against Haemophilus influenzae ATCC 49247 after 20 to 22 hrs by broth microdilution method; format: functional; how it was run: as §1
Escherichia coli = experiment: Antibacterial activity against Escherichia coli ATCC 25922 after 20 to 22 hrs by broth microdilution method; format: functional; how it was run: as §1
Streptococcus pneumoniae = experiment: Antibacterial activity against Streptococcus pneumoniae ATCC 49619 after 20 to 22 hrs by broth microdilution method; format: functional; how it was run: as §1
Moraxella catarrhalis = experiment: Antibacterial activity against Moraxella catarrhalis ATCC 23246 after 20 to 22 hrs by broth microdilution method; format: functional; how it was run: as §1

Structure (SMILES)	MIC (Staphylococcus aureus) [µg/mL]	IC50 (Jurkat) [µM]	MIC (Streptococcus pyogenes) [µg/mL]	IC50 (HepG2) [µM]	MIC (Haemophilus influenzae) [µg/mL]	MIC (Escherichia coli) [µg/mL]	MIC (Streptococcus pneumoniae) [µg/mL]	MIC (Moraxella catarrhalis) [µg/mL]
O=c1c2ccccc2oc2cccc(O)c12	> 128	> 100	> 128	> 100	> 128	> 128	> 128	128 (≈ 603 µM)
CC(=O)Oc1cc(OC(C)=O)c2c(=O)c3cccc(OC(C)=O)c3oc2c1	> 128	92	> 128	> 100	> 128	> 128	> 128	> 128
CC(=O)Oc1ccc2c(=O)c3c(OC(C)=O)cc(OC(C)=O)cc3oc2c1	64 (≈ 173 µM)	> 100	> 128	> 100	128 (≈ 346 µM)	> 128	> 128	4 (≈ 10.8 µM)
CC(=O)Oc1cc(OC(C)=O)c2c(=O)c3c(OC(C)=O)cccc3oc2c1	128 (≈ 346 µM)	62	> 128	93	> 128	> 128	> 128	128 (≈ 346 µM)
O=c1c2ccccc2sc2cc(O)cc(O)c12	16 (≈ 65.5 µM)	> 100	> 128	> 100	16 (≈ 65.5 µM)	> 128	> 128	8 (≈ 32.8 µM)
CC(=O)Oc1cc(OC(C)=O)c2c(=O)c3ccccc3sc2c1	> 128	> 100	> 128	> 100	> 128	> 128	> 128	64 (≈ 195 µM)
O=c1c2cc(O)ccc2oc2cc(O)cc(O)c12	128 (≈ 524 µM)	> 100	> 128	> 100	> 128	> 128	> 128	128 (≈ 524 µM)
O=c1c2cccc(O)c2oc2cc(O)cc(O)c12	> 128	> 100	> 128	> 100	> 128	> 128	> 128	16 (≈ 65.5 µM)
O=c1c2ccccc2oc2cc(O)cc(O)c12	64 (≈ 280 µM)	> 100	> 128	> 100	64 (≈ 280 µM)	> 128	> 128	16 (≈ 70.1 µM)
CC(=O)Oc1cccc2oc3ccccc3c(=O)c12	> 128	78	> 128	> 100	> 128	> 128	> 128	128 (≈ 503 µM)
O=c1c2ccc(O)cc2oc2cccc(O)c12	32 (≈ 140 µM)	75	> 128	93	> 128	> 128	> 128	8 (≈ 35.1 µM)
CC(=O)Oc1cc(OC(C)=O)c2c(=O)c3ccccc3oc2c1	128 (≈ 410 µM)	> 100	> 128	> 100	128 (≈ 410 µM)	> 128	> 128	32 (≈ 102 µM)
O=c1c2ccc(O)cc2oc2cc(O)cc(O)c12	64 (≈ 262 µM)	> 100	> 128	> 100	32 (≈ 131 µM)	> 128	> 128	2 (≈ 8.19 µM)
CC(=O)Oc1cc(OC(C)=O)c2c(=O)c3cc(OC(C)=O)ccc3oc2c1	> 128	> 100	> 128	> 100	> 128	> 128	> 128	> 128
O=c1c2c(O)cccc2oc2cc(O)cc(O)c12	8 (≈ 32.8 µM)	83	> 128	90	16 (≈ 65.5 µM)	> 128	128 (≈ 524 µM)	8 (≈ 32.8 µM)
CC(=O)Oc1ccc2c(=O)c3c(OC(C)=O)cccc3oc2c1	64 (≈ 205 µM)	> 100	> 128	90	128 (≈ 410 µM)	> 128	> 128	16 (≈ 51.2 µM)
CC[C@H]1OC(=O)[C@H](C)[C@@H](O[C@H]2C[C@@](C)(OC)[C@@H](O)[C@H](C)O2)[C@H](C)[C@@H](O[C@@H]2O[C@H](C)C[C@H](N(C)C)[C@H]2O)[C@](C)(O)C[C@@H](C)CN(C)[C@H](C)[C@@H](O)[C@]1(C)O [AZITHROMYCIN]	1 (≈ 1.34 µM)	–	< 0.125	–	1 (≈ 1.34 µM)	2 (≈ 2.67 µM)	< 0.125	< 0.125
